Results from ChEMBL document CHEMBL4311940, “Design, Synthesis, and Biological Evaluation of 4-Methyl Quinazoline Derivatives as Anticancer Agents Simultaneously Targeting Phosphoinositide 3-Kinases and Histone Deacetylases” (J Med Chem, 2019).

Key:
[1] = Toxicity in ip dosed ICR mouse assessed as maximum tolerated dose; type: organism-based; conditions: in vivo
In short: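 Male ICR mice, 6−8 weeks old, given one dose; vehicle 0.5% cmc with Tween 80 for oral dosing, saline for intraperitoneal dosing. Clinical signs observed and body weights recorded for 7 consecutive days after dosing to set the maximum tolerated dose.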

HCT-116 [2] = assay: Antiproliferative activity against human HCT116 cells after 96 hrs by MTT assay; type: functional, cell-based; conditions: HCT-116, 96 h
Histone deacetylase 11 = Histone deacetylase 11 (Homo sapiens, UniProt Q96DB2); assay: Inhibition of recombinant human full length HDAC11 expressed in baculovirus infected Sf9 insect cells using Ac-peptide as substrate preincubated for 15 mins followed by substrate addition and measured after 1 hr
Histone deacetylase 11, sequence (Q96DB2 whole entry, canonical isoform): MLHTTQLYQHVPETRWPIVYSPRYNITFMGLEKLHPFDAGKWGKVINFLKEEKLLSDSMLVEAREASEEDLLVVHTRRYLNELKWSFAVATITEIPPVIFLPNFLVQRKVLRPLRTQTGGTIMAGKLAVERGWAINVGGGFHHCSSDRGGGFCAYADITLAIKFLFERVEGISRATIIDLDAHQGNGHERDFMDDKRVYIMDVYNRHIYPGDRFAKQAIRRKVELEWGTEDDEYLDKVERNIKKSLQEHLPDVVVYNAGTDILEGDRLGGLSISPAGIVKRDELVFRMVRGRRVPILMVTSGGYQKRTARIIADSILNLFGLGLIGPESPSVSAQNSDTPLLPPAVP
In short: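 Recombinant HDAC isoforms mixed with serially diluted compound in assay buffer for 15 min at room temperature. Ac-peptide substrate then added and incubated 1 h at room temperature. Signal read on a plate reader; IC50 by curve fitting.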

HCT-116 [3] = assay: Induction of apoptosis in human HCT116 cells assessed as early apoptotic cells at 20 nM after 48 hrs by Annexin V-FITC/propidium iodide staining-based flow cytometric analysis (reference value: 1.33%); type: functional
HCT-116 [4] = assay: Induction of apoptosis in human HCT116 cells assessed as necrotic cells at 20 nM after 48 hrs by Annexin V-FITC/propidium iodide staining-based flow cytometric analysis (reference value: 5.23%); type: functional
HCT-116 [5] = assay: Induction of apoptosis in human HCT116 cells after 48 hrs by Annexin V-FITC/propidium iodide staining-based flow cytometric analysis; type: functional, cell-based
HCT-116 [6] = assay: Induction of apoptosis in human HCT116 cells assessed as late apoptotic cells at 20 nM after 48 hrs by Annexin V-FITC/propidium iodide staining-based flow cytometric analysis (reference value: 3.87%); type: functional
HCT-116 [7] = assay: Induction of apoptosis in human HCT116 cells assessed as late apoptotic cells at 100 nM after 48 hrs by Annexin V-FITC/propidium iodide staining-based flow cytometric analysis (reference value: 3.87%); type: functional
HCT-116 [8] = assay: Induction of apoptosis in human HCT116 cells assessed as necrotic cells at 100 nM after 48 hrs by Annexin V-FITC/propidium iodide staining-based flow cytometric analysis (reference value: 5.23%); type: functional
HCT-116 [9] = assay: Induction of apoptosis in human HCT116 cells assessed as live cells at 500 nM after 48 hrs by Annexin V-FITC/propidium iodide staining-based flow cytometric analysis (reference value: 89.6%); type: functional
HCT-116 [10] = assay: Induction of apoptosis in human HCT116 cells assessed as late apoptotic cells at 500 nM after 48 hrs by Annexin V-FITC/propidium iodide staining-based flow cytometric analysis (reference value: 3.87%); type: functional
HCT-116 [11] = assay: Induction of cell cycle arrest in human HCT116 cells assessed as accumulation at G1 phase at 100 to 500 nM after 24 hrs by propidium iodide/RNase staining-based FACS analysis; type: functional
In short: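 HCT116 cells cultured overnight in 6-well plates, exposed to compound at various concentrations for 24 h; FxCycle PI/RNase staining and flow cytometry for cell cycle phase distribution.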

[12] = Tmax in ICR mouse at 3 mg/kg, iv measured after 0.033 to 24 hrs by LC/MS/MS analysis; type: ADME, organism-based; conditions: in vivo
In short: (§1)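 Male-unspecified ICR mice, 3 per group iv (3 mg/kg in 10% DMSO/saline) and 5 per group po (30 mg/kg in 0.5% cmc/0.3% Tween 80). Blood sampled 0.033 (iv) or 0.083 (po) to 24 h. Plasma extracted with acetonitrile, analysed by LC/MS/MS; noncompartmental analysis.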

[13] = Tmax in ICR mouse at 30 mg/kg, po measured after 0.083 to 24 hrs by LC/MS/MS analysis; type: ADME, organism-based; conditions: in vivo; in short: as §1
[14] = Cmax in ICR mouse at 30 mg/kg, po measured after 0.083 to 24 hrs by LC/MS/MS analysis; type: ADME, organism-based; parameters: dose 30 mg/kg, route oral; conditions: in vivo
In short: (§2)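 ICR mice; iv 3 mg/kg in 10% DMSO/saline (3 mice/group), blood at 0.033, 0.083, 0.25, 0.5, 1, 2, 4, 8, 12, 24 h; po 30 mg/kg as 0.5% cmc/0.3% Tween 80 suspension (5 mice/group), blood at 0.083–24 h. Plasma extracted with acetonitrile, LC/MS/MS; parameters by noncompartmental analysis.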

[15] = AUC (0 to t) in ICR mouse at 3 mg/kg, iv measured after 0.033 to 24 hrs by LC/MS/MS analysis; type: ADME, organism-based; parameters: dose 3 mg/kg, time upper 24 hr, time lower 0.033 hr, route intravenous; conditions: in vivo; in short: as §2
[16] = AUC (0 to t) in ICR mouse at 30 mg/kg, po measured after 0.083 to 24 hrs by LC/MS/MS analysis; type: ADME, organism-based; parameters: time upper 24 hr, dose 30 mg/kg, time lower 0.083 hr, route oral; conditions: in vivo; in short: as §2
[17] = AUC (0 to infinity) in ICR mouse at 3 mg/kg, iv measured after 0.033 to 24 hrs by LC/MS/MS analysis; type: ADME, organism-based; parameters: dose 3 mg/kg, time infinity, route intravenous; conditions: in vivo; in short: as §2
[18] = Clearance in ICR mouse at 3 mg/kg, iv measured after 0.033 to 24 hrs by LC/MS/MS analysis; type: ADME, organism-based; conditions: in vivo; in short: as §2
[19] = Oral bioavailability in ICR mouse at 30 mg/kg measured after 0.083 to 24 hrs by LC/MS/MS analysis; type: ADME, organism-based; conditions: in vivo; in short: as §1
K562 = assay: Antiproliferative activity against human K562 cells after 96 hrs by MTT assay; type: functional, cell-based; conditions: K562, 96 h
NCI-H1299 = assay: Antiproliferative activity against human NCI-H1299 cells after 96 hrs by MTT assay; type: functional, cell-based; conditions: NCI-H1299, 96 h
SW1990 = assay: Antiproliferative activity against human SW1990 cells after 96 hrs by MTT assay; type: functional, cell-based; conditions: SW1990, 96 h
HepG2 = assay: Antiproliferative activity against human HepG2 cells after 96 hrs by MTT assay; type: functional, cell-based; conditions: HepG2, 96 h
Huh-7 = assay: Antiproliferative activity against human HuH7 cells after 96 hrs by MTT assay; type: functional, cell-based; conditions: Huh-7, 96 h
[20] = molecular target: Voltage-gated inwardly rectifying potassium channel KCNH2 (Homo sapiens, UniProt Q12809); assay: Inhibition of human ERG stably expressed in CHO cells by whole cell patch clamp method; type: cell-based
Voltage-gated inwardly rectifying potassium channel KCNH2, sequence (Q12809 whole entry): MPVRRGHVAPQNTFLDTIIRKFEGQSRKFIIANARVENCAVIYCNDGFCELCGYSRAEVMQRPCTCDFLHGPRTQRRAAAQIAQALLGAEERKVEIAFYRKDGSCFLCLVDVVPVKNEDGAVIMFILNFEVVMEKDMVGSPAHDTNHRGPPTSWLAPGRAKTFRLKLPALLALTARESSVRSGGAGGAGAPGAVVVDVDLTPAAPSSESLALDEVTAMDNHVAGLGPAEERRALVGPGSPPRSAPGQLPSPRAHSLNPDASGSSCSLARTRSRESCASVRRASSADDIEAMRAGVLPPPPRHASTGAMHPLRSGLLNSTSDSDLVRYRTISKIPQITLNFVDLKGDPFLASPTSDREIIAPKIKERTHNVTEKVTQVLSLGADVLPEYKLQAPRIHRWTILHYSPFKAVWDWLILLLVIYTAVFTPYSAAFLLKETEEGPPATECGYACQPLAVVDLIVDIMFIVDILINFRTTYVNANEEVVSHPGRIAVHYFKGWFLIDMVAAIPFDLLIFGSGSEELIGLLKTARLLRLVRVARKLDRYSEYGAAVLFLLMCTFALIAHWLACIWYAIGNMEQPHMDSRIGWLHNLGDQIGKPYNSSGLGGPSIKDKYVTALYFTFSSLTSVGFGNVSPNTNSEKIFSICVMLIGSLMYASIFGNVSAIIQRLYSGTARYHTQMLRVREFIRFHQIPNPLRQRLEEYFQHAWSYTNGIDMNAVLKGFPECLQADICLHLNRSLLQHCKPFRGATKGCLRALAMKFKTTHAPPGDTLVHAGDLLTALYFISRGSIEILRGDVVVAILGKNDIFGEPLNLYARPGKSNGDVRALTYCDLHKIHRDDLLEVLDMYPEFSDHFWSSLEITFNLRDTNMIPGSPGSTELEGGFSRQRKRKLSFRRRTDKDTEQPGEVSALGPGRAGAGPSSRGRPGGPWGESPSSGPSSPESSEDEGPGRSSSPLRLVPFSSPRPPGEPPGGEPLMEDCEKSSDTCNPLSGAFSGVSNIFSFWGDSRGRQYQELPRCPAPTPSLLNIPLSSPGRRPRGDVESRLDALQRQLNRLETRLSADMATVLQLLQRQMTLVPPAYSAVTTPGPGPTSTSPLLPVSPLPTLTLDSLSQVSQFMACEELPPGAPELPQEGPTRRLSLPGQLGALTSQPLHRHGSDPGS
In short: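 CHO cells stably expressing hERG, grown in F-12 (Ham)/GlutaMAX with 10% FBS, penicillin G, blasticidin S and hygromycin B. Expression induced with 1 μg/mL doxycycline, cells cultured 24 h, then recorded by whole-cell patch clamp.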

[21] = Mutagenicity in Salmonella typhimurium TA97 at 5 to 500 ug/plate in presence of s9 mix by Ames test; type: toxicity, subcellular; conditions: salmonella enterica subsp. enterica serovar typhimurium
In short: (§3)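 Plate incorporation method at 5, 50 and 500 μg/plate, with and without S9 activation. At least three plates per dose, incubated 72 h at 37 °C, revertants counted. Mean revertants compared with vehicle and positive controls.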

[22] = Mutagenicity in Salmonella typhimurium TA100 at 5 to 500 ug/plate in absence of s9 mix by Ames test; type: toxicity; conditions: salmonella enterica subsp. enterica serovar typhimurium; in short: as §3
[23] = Mutagenicity in Salmonella typhimurium TA102 at 5 to 500 ug/plate in presence of s9 mix by Ames test; type: toxicity, subcellular; conditions: salmonella enterica subsp. enterica serovar typhimurium; in short: as §3
[24] = Mutagenicity in Salmonella typhimurium TA1535 at 5 to 500 ug/plate in presence of s9 mix by Ames test; type: toxicity, subcellular; conditions: salmonella enterica subsp. enterica serovar typhimurium; in short: as §3

SMILES	MTD [1] [mg/kg]	IC50 (HCT-116 [2]) [nM]	IC90 (HCT-116 [2]) [nM]	IC50 (Histone deacetylase 11) [nM]	Activity (HCT-116 [3]) [%]	Activity (HCT-116 [4]) [%]	Activity (HCT-116 [5])	Activity (HCT-116 [6]) [%]	Activity (HCT-116 [7]) [%]	Activity (HCT-116 [8]) [%]	Activity (HCT-116 [9]) [%]	Activity (HCT-116 [10]) [%]	Activity (HCT-116 [11])	Tmax [12] [min]	Tmax [13] [min]	Cmax [14] [ng/mL]	AUC(0-t) [15] [ng·h/mL]	AUC(0-t) [16] [ng·h/mL]	clearance [18] [mL/min/kg]	IC50 (K562) [nM]	further results
COc1ccc(-c2cc(OCCN(C)c3ncc(C(=O)NO)cn3)c3ncnc(C)c3c2)cn1	> 100	7	2800	> 1000	4.53	5.97	Dose-dependent effect	5.89	9.92	2.99	43.8	24.4	Dose-dependent effect	1.8	108	9.39	133	23.1	352	1200	AUC [17]: 143 ng·h/mL; F [19]: 1.7%; IC50 (NCI-H1299): 180 nM; IC50 (SW1990): 230 nM; IC50 (HepG2): 76 nM; IC50 (Huh-7): 240 nM; IC50 [20]: > 30000 nM; Activity [21]: Non-Toxic; Activity [22]: Non-Toxic; Activity [23]: Non-Toxic; Activity [24]: Non-Toxic
COc1ncc(-c2cc(OCCCCCCC(=O)NO)c3ncnc(C)c3c2)cc1F	> 100	150	48000	> 1000	1.83	4.1	Dose-dependent effect	5.48	7.97	4.64	67.9	10.3	Dose-dependent effect	1.8	18	143	551	230	90	6800	AUC(0-inf) ([17]; ICR): 558 ng·h/mL; bioavailability ([19]; ICR): 4.2%; IC50 (NCI-H1299): 1000 nM; IC50 (SW1990): 900 nM; IC50 (HepG2): 1100 nM; IC50 (Huh-7): 2500 nM; IC50 [20]: > 30000 nM; Activity [21]: Non-Toxic; Activity [22]: Non-Toxic; Activity [23]: Non-Toxic; Activity [24]: Non-Toxic
